Results reported in ChEMBL document CHEMBL1773010, “Cytotoxic and apoptosis-inducing activities of limonoids from the seeds of Azadirachta indica (neem)” (J Nat Prod, 2011).

What was measured:
Format in all cases: functional, cell-based
[1] = Cytotoxicity against human AZ-521 cells assessed as cell viability after 48 hrs by MTT assay; details: AZ-521, 48 h
Method in brief: (§1)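 Cells seeded at 3 × 10^3 per well and exposed to compounds from 1 × 10^-4 to 1 × 10^-6 M for 48 h. MTT was then added for 3 h, formazan dissolved in 0.04 M HCl in 2-propanol, and absorbance read at 570 nm against 630 nm. IC50 is the concentration giving 50% growth inhibition, from triplicate assays.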

A549 = experiment: Cytotoxicity against human A549 cells assessed as cell viability after 48 hrs by MTT assay; details: A549, 48 h; method in brief: as §1
HL-60 = experiment: Cytotoxicity against human HL60 cells assessed as cell viability after 48 hrs by MTT assay; details: HL-60, 48 h; method in brief: as §1
SK-BR-3 = experiment: Cytotoxicity against human SK-BR-3 cells assessed as cell viability after 48 hrs by MTT assay; details: SK-BR-3, 48 h; method in brief: as §1
[2] = Cytotoxicity against human CRL1579 cells assessed as cell viability after 48 hrs by MTT assay; method in brief: as §1

| Structure (SMILES) | IC50 [1] | IC50 (A549) | IC50 (HL-60) | IC50 (SK-BR-3) | IC50 [2] |
| --- | --- | --- | --- | --- | --- |
| COC(=O)C[C@H]1[C@]2(C)C3=C(C)[C@H](c4ccoc4)C[C@H]3O[C@@H]2[C@H](O)[C@@H]2[C@]1(C)C(=O)C=C[C@@]2(C)C(=O)OC [DEACETYLNIMBIN] | > 20 µM | > 20 µM | 11.6 µM | > 20 µM | > 20 µM |
| COC(=O)C[C@H]1[C@]2(C)C3=C(C)[C@H](c4ccoc4)C[C@H]3O[C@@H]2[C@H](OC(C)=O)[C@@H]2[C@]1(C)C(=O)C=C[C@@]2(C)C(=O)OC [NIMBIN] | > 20 µM | > 20 µM | – | > 20 µM | 15.9 µM |
| CC(=O)O[C@@H]1C[C@H]2C(C)(C)C(=O)C=C[C@]2(C)[C@H]2CC[C@@]3(C)C(c4ccoc4)=C(O)C(=O)[C@H]3[C@@]21C | > 20 µM | > 20 µM | > 20 µM | > 20 µM | > 20 µM |
| CCC(C)C(=O)O[C@H]1C[C@@H](OC(C)=O)[C@@]2(C(=O)OC)CO[C@H]3[C@@H](O)[C@@](C)([C@]45O[C@@]4(C)C4CC5O[C@@H]5C[C@@H](OC)C[C@]45O)[C@@H]4[C@@H](C(=O)OC)OC[C@@]14[C@@H]32 (some centres undefined) | > 20 µM | > 20 µM | > 20 µM | > 20 µM | > 20 µM |
| CC(=O)O[C@@H]1C[C@H]2C(C)(C)C(=O)C=C[C@]2(C)[C@H]2CC[C@]3(C)C(=CC(=O)[C@H]3c3ccoc3)[C@@]21C [AZADIRADIONE] | > 20 µM | > 20 µM | 14.7 µM | 15.9 µM | > 20 µM |
| CCC(C)C(=O)O[C@H]1C[C@@H](OC(C)=O)[C@@]2(C(=O)OC)CO[C@H]3[C@@H](O)[C@@](C)([C@]45O[C@@]4(C)C4CC5O[C@@H]5C[C@H](OC)C[C@]45O)[C@@H]4[C@@H](C(=O)OC)OC[C@@]14[C@@H]32 (some centres undefined) [VEPAOL] | > 20 µM | > 20 µM | > 20 µM | > 20 µM | > 20 µM |
| C/C=C(\C)C(=O)O[C@@H]1C[C@H](O)[C@]23CO[C@H](C(=O)OC)[C@H]2[C@](C)([C@]24O[C@@]2(C)[C@H]2C[C@@H]4O[C@@H]4OC=C[C@@]42O)[C@H](O)[C@@H]2OC[C@@]1(C(=O)OC)[C@H]23 [AZADIRACHTIN B] | > 20 µM | > 20 µM | > 20 µM | > 20 µM | > 20 µM |
| CC(=O)O[C@@H]1C[C@H]2C(C)(C)C(=O)C=C[C@]2(C)[C@H]2CC[C@]3(C)C(=CC(=O)[C@H]3C3=CCOC3=O)[C@@]21C [AZADIRADIONOLIDE] | > 20 µM | > 20 µM | > 20 µM | 11.5 µM | > 20 µM |
| C/C=C(/C)C(=O)O[C@H]1C[C@@H](OC(C)=O)[C@@]2(C)CO[C@H]3[C@H]4O[C@@H]5C[C@@H](c6ccoc6)C(C)=C5[C@@]4(C)[C@H](CC(=O)OC)[C@]1(C)[C@@H]32 [SALANNIN] | > 20 µM | > 20 µM | > 20 µM | > 20 µM | > 20 µM |
| CCC(C)C(=O)O[C@H]1C[C@@H](OC(C)=O)[C@@]2(C)CO[C@H]3[C@H]4O[C@@H]5C[C@@H](c6ccoc6)C(C)=C5[C@@]4(C)[C@H](CC(=O)OC)[C@]1(C)[C@@H]32 (some centres undefined) | > 20 µM | > 20 µM | 17.1 µM | > 20 µM | > 20 µM |
| CC(=O)O[C@@H]1C[C@H]2C(C)(C)C(=O)C=C[C@]2(C)[C@H]2CC[C@@]3(C)CC(=O)C=C3[C@@]21C [DESFURANOAZADIRADIONE] | > 20 µM | > 20 µM | 19.8 µM | > 20 µM | > 20 µM |
| CC(=O)O[C@@H]1C[C@H]2C(C)(C)C(=O)C=C[C@]2(C)[C@H]2CC[C@@]3(C)[C@H](c4ccoc4)OC(=O)[C@H]4O[C@]43[C@@]21C [GEDUNIN] | 16.9 µM | > 20 µM | 5.9 µM | 8.3 µM | > 20 µM |
| C/C=C(/C)C(=O)O[C@H]1C[C@@H](OC(C)=O)[C@@]2(C)CO[C@H]3[C@H]4O[C@@H]5CC(=O)C(C)=C5[C@@]4(C)[C@H](CC(=O)OC)[C@]1(C)[C@@H]32 | > 20 µM | > 20 µM | > 20 µM | > 20 µM | > 20 µM |
| CC=C(C)C(=O)O[C@@H]1[C@@H]2OC[C@]3(C)[C@H](OC(C)=O)C[C@H](O)[C@](C)([C@H]4CC[C@@](C)([C@@H](C)[C@H]5COC(=O)C5)C[C@]14C)[C@@H]23 | > 20 µM | > 20 µM | > 20 µM | > 20 µM | > 20 µM |
| CC(=O)O[C@@H]1C[C@H]2C(C)(C)C(=O)C=C[C@]2(C)[C@H]2CC[C@]3(C)OC(=O)C=C3[C@@]21C | > 20 µM | > 20 µM | > 20 µM | > 20 µM | > 20 µM |
| CC1(C)C(=O)C=C[C@]2(C)[C@H]3CC[C@@]4(C)[C@H](c5ccoc5)OC(=O)[C@H]5O[C@]54[C@]3(C)[C@H](O)C[C@@H]12 [DEACETYLGEDUNIN] | 16.9 µM | > 20 µM | > 20 µM | 12 µM | > 20 µM |

| Structure (SMILES) | IC50 [1] | IC50 (A549) | IC50 (HL-60) | IC50 (SK-BR-3) | IC50 [2] |
| --- | --- | --- | --- | --- | --- |
| CC=C(C)C(=O)O[C@H]1C[C@@H](OC(C)=O)[C@@]2(C(=O)OC)CO[C@H]3[C@H]4O[C@@H]5C6C[C@@H](O[C@@H]7OC=C[C@]67O)[C@]5(O)[C@@]4(C)[C@@H]4[C@@](OC)(C(=O)OC)OC[C@@]14[C@@H]32 | > 20 µM | > 20 µM | > 20 µM | > 20 µM | > 20 µM |
| CC(=O)O[C@@H]1C[C@H]2C(C)(C)C(=O)C=C[C@]2(C)[C@H]2CC[C@]3(C)C(=CC[C@H]3[C@H]3COC(=O)C3)[C@@]21C | > 20 µM | > 20 µM | > 20 µM | > 20 µM | > 20 µM |
| CC(=O)O[C@@H]1C[C@H]2C(C)(C)C(=O)C=C[C@]2(C)[C@H]2CC[C@]3(C)C(=C(O)C(=O)[C@H]3c3ccoc3)[C@@]21C | > 20 µM | > 20 µM | > 20 µM | > 20 µM | > 20 µM |
| CC1(C)C(=O)C=C[C@]2(C)[C@H]3CC[C@]4(C)C(=CC(=O)O[C@@]4(O)c4ccoc4)[C@]3(C)[C@H](O)C[C@@H]12 | > 20 µM | > 20 µM | > 20 µM | > 20 µM | > 20 µM |
| COC(=O)C[C@H]1[C@]2(C)C3=C(C)[C@H](c4ccoc4)C[C@H]3O[C@@H]2[C@@H]2OC[C@]3(C)[C@H](OC(C)=O)C[C@H](OC(=O)/C=C/c4ccccc4)[C@@]1(C)[C@@H]23 [OHCHININ ACETATE] | > 20 µM | > 20 µM | 9.9 µM | > 20 µM | > 20 µM |
| O=c1[nH]cc(F)c(=O)[nH]1 [FLUOROURACIL] | > 20 µM | > 20 µM | 9.1 µM | > 20 µM | > 20 µM |
| CC(=O)O[C@@H]1C[C@H]2C(C)(C)C(=O)C=C[C@]2(C)[C@H]2CC[C@]3(C)C(=CC(=O)O[C@]3(O)c3ccoc3)[C@@]21C [NIMOLICINOL] | > 20 µM | > 20 µM | > 20 µM | > 20 µM | > 20 µM |
| COC(=O)C[C@H]1[C@]2(C)C3=C(C)[C@H](c4ccoc4)C[C@H]3O[C@@H]2[C@H](OC(C)=O)[C@@H]2[C@]1(C)C(=O)C=C[C@@]2(C)O | > 20 µM | > 20 µM | > 20 µM | > 20 µM | > 20 µM |
| CC(=O)O[C@@H]1C[C@H]2C(C)(C)C(=O)C=C[C@]2(C)[C@H]2CC[C@]3(C)C(=CC(=O)[C@@]3(O)c3ccoc3)[C@@]21C [17-HYDROXYAZADIRADIONE] | > 20 µM | > 20 µM | 12.4 µM | > 20 µM | > 20 µM |
| CC(=O)O[C@@H]1C[C@H]2C(C)(C)C(=O)C=C[C@]2(C)[C@H]2CC[C@@]3(C)OC(=O)C=C3[C@@]21C | > 20 µM | > 20 µM | > 20 µM | > 20 µM | > 20 µM |
| CC(=O)O[C@@H]1C[C@H]2C(C)(C)C(=O)C=C[C@]2(C)[C@H]2CC[C@@]3(C)[C@H](c4ccoc4)C(=O)[C@H]4O[C@]43[C@@]21C [EPOXYAZADIRADIONE] | > 20 µM | > 20 µM | 9.3 µM | 12.3 µM | > 20 µM |
| CC(=O)O[C@H]1C[C@@H](OC(C)=O)[C@@]2(C)CO[C@@H]3[C@@H](O)[C@@]4(C)C5=CC[C@@H](c6ccoc6)[C@]5(C)CC[C@@H]4[C@]1(C)[C@@H]32 | 14.8 µM | > 20 µM | 15.3 µM | > 20 µM | > 20 µM |
| CC1(C)C(=O)C=C[C@]2(C)[C@H]3CC[C@]4(C)C(=CC(=O)[C@H]4c4ccoc4)[C@]3(C)[C@H](O)C[C@@H]12 [NIMBOCINOL] | > 20 µM | > 20 µM | > 20 µM | > 20 µM | > 20 µM |
| CC1(C)C(=O)C=C[C@]2(C)[C@H]3CC[C@]4(C)C(=CC(=O)[C@H]4c4ccoc4)[C@]3(C)[C@H](OC(=O)c3ccccc3)C[C@@H]12 | > 20 µM | > 20 µM | 5.3 µM | > 20 µM | 4 µM |
| CC(=O)O[C@@H]1C[C@H]2C(C)(C)C(=O)C=C[C@]2(C)[C@H]2CC[C@]3(C)C(=CC(=O)[C@]3(O)c3ccoc3)[C@@]21C | > 20 µM | > 20 µM | > 20 µM | > 20 µM | 19.1 µM |
